Bioassay records: PubChem BioAssay, several laboratories
Ba/F3 V617F tox – reduce viability of Ba/F3 cells dependent on JAK2V617F. inhibition, % at 5.6 µM. hit rate 1.1% among 220,000. Ba/F3 EpoR-JAK2V617F viability, ATP luminescence;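 active means inhibition above the campaign mean plus 3 SD over all tested compounds, cut at about 24% in these data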;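 further: cytokine-independent growth of Ba/F3 cells driven by EpoR plus mutant JAK2; 0% = DMSO-treated cells and 100% = JAK inhibitor I control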
APP transl inh – APP translation inhibition | SH-SY5Y APP 5'UTR-luciferase reporter, luminescence | inhibition, % at 2 µM | hit rate 0.82% among 190,000 | AID 1285;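 active means inhibition above a set limit, derived from the sample mean plus 3 SD, cut at about 45% in these data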
Lmaj promast – inhibitors of Leishmania major promastigote growth; Leishmania major promastigotes, resazurin fluorescence viability; inhibition, % at 10 µM; hit rate 9% among 200,000; AID 1063; in the data active means inhibition above about 50%;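 further: promastigotes grown with compound for 44 hours at 28 °C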
BaF3 tox – reduces parental Ba/F3 cell viability, JAK2V617F counter-screen; CellTiter-Glo ATP luminescence; inhibition, % at 5.6 µM; hit rate 1.1% among 220,000;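 active means inhibition above a per-campaign cutoff, the mean inhibition of all tested compounds plus 3 SD, cut at about 27% in these data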;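 further: 0% = DMSO wells and 100% = JAK Inhibitor I control wells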
MT stabilizer – stabilizes microtubules in HeLa cells | HeLa tubulin immunostaining HCS, 24 h; share of cells brighter than vehicle mean+2SD | % tubulin-high responders, % at 10 µM | hit rate 0.83% among 200,000 | AID 2205;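 active means plate Z-score above 3 for both tubulin-high and condensed-nucleus cell shares, with cell loss under 80%, at 10 µM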;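 further: anti alpha tubulin signal scored within the nucleus-defined area of each cell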
b-catenin transl – alters nuclear translocation of beta-catenin in HeLa cells; hit rate 0.3% among 190,000; AID 1665; nuclear translocation activity, % at 5 µM; immunofluorescence imaging;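 active means nuclear translocation activity above 50% at 5 µM, with a well cell count of 50 or more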;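 further: per-cell ratio of nuclear to cytoplasmic median beta-catenin stain intensity; plate controls were DMSO negative control for no effect and GSK-3 inhibitor IX positive control for full effect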
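System: Human HeLa cells, endogenous beta-catenin | Compound dosing: 5 µM primary, 0.02–20 µM confirmation | Timing: 24 h compound exposure at 37°C, 5% CO2 | Measured by: Fluorescence imaging of beta-catenin antibody stain plus DAPI | Read-out basis: % activation of per-cell nuclear versus cytoplasmic median beta-catenin signal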
L major 1uM – L. major promastigote growth inhibition, 1 uM repeat | inhibition, % at 1 µM | shares compounds with Lmaj promast | resazurin fluorescence, 48 h | hit rate 13% among 1,100;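 active means inhibition above about 50% in both repeat tests, limit read from the data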
Numbers without * were called inactive; · = no result shown. The list is not random: actives were taken first. Their share in the collection is about 9.6%.

SMILES | Ba/F3 V617F tox | APP transl inh | Lmaj promast | BaF3 tox | MT stabilizer | b-catenin transl | L major 1uM
CN(C)CC/C=C1\c2cc(F)ccc2CSc2ccccc21 | -1.3 | -1.9 | 71.6* | 5.3 | 1.7 | -0.7 | -4.5
Cc1cc(C(F)(F)F)nn1CC(=O)Nc1ccc(Br)c2cccnc12 | -2.0 | -7.7 | 96.4* | 3.6 | 2.5 | -2.7 | -13.7
Cc1ccc2c(c1)C1CN(C)CCC1N2C(=S)NC(=O)c1ccc(Br)cc1 (configuration not stated) | -3.5 | 13.1 | 99.3* | 3.9 | 2.4 | -1.7 | -6.8
N#C/C(=C\c1ccc(Cl)cc1Cl)c1n[nH]c(Cn2cncn2)n1 | -3.9 | -11.4 | 3.2 | 0.4 | 1.6 | -3.2 | ·
CC(=O)N1CCN(CC(=O)Nc2sccc2C#N)CC1 | 1.2 | -17.2 | 1.4 | 1.9 | 1.1 | 0.9 | ·
COc1ccc2c(c1)OCC1=C2CCC2(C)C(=O)CC=C12 (configuration not stated) | -4.5 | -24.1 | 51.8* | 0.9 | 3.2 | · | 23.0
CCc1ccc(/C=C2\CN(CC)Cc3c2nc2ccccc2c3C(=O)O)cc1 | 4.5 | 4.7 | 53.9* | 9.0 | 4.1 | -0.9 | -18.7
CN1CCN(S(=O)(=O)c2ccc(NC(=S)NC(=O)c3ccc(Cl)cc3)cc2)CC1 | 1.9 | -27.4 | 85.4* | 6.4 | 2.4 | -1.1 | -7.6
c1ccc(-c2nc(Sc3ncnc4c3cnn4-c3ccccc3)n[nH]2)cc1 | 2.6 | 2.3 | 8.0 | 4.7 | 5.6 | -1.6 | ·
CCOC(=O)c1c(NC(=O)CSc2nnc(-c3c[nH]c4ccccc34)n2CCOC)sc2c1CCCC2 | -4.2 | 19.2 | 72.2* | 4.9 | 5.1 | -2.9 | -11.0
Cc1noc(/C=C/c2ccco2)c1S(=O)(=O)N1CCC(C(=O)NCc2ccco2)CC1 | -2.7 | -15.7 | 76.8* | 1.2 | 2.6 | 3.7 | -14.8
Cc1cc(C)n(-c2nnc(C)n2NS(C)(=O)=O)n1 | -4.8 | 5.8 | -2.7 | -0.5 | 4.1 | -0.5 | ·
CCCc1ccc(-c2cc(C(=O)NCCc3ccc(S(N)(=O)=O)cc3)c3ccccc3n2)cc1 | -0.2 | -65.0 | 18.5 | -0.6 | 2.4 | 1.1 | ·
COc1cc2c(cc1OC)CN(C(=O)c1cccs1)CC2 | -1.2 | -16.1 | -0.9 | 5.3 | 3.2 | -1.5 | ·
Cc1nn(-c2cccc(C(F)(F)F)c2)c(Cl)c1/C=N/Nc1cccc(C(=O)O)c1 | -3.3 | -158.8 | 90.1* | 4.0 | 1.4 | -0.1 | -8.0
COc1ccc(NC(=O)N(Cc2ccc(C)cc2)Cc2cccnc2)c(OC)c1 | -0.9 | 1.9 | 70.3* | 5.5 | 3.1 | · | -2.9
Nc1c(C(=O)NCCN2CCOCC2)c2nc3ccccc3nc2n1CCc1ccccc1F | 5.2 | 16.9 | 64.7* | 8.7 | 2.3 | 0.1 | -14.1
CN(Cc1cnn(C)c1)C(=O)C1CCCCC1C(=O)O (configuration not stated) | -3.4 | -16.0 | 53.7* | 1.5 | 2.8 | 7.5 | -11.5
COc1ccccc1N1Cc2ccccc2C1 | -3.8 | 13.3 | 90.5* | 2.9 | 3.1 | 4.7 | -10.5
O=C(CN1CCN(c2nc(-c3ccccc3)cs2)CC1)NNC(=O)c1ccco1 | 3.2 | -5.0 | -4.8 | 7.8 | 5.2 | -1.5 | ·
CCCc1nc2ccc(NC(=O)c3cccs3)cc2c(=O)n1Cc1ccc(Cl)cc1 | -1.5 | -3.8 | 72.4* | 9.9 | 2.6 | -0.3 | -7.3
CCOc1ccc(S(=O)(=O)NC2CC2)cc1C(N)=O | 1.7 | -11.2 | -3.9 | 6.0 | 3.6 | 0.0 | ·
Cn1c(=O)n(Cc2ccccc2)c(=O)c2c1nc1n2CCCN1Cc1ccccc1 | -1.0 | -9.4 | -5.0 | 6.7 | 1.5 | · | ·
CCOC(=O)c1c(-c2ccc(F)cc2)csc1NC(=O)CCN1CCOCC1 | 0.0 | -13.2 | 93.5* | -1.8 | 5.0 | -0.7 | 77.4*
COc1ccccc1/C=N/NC(=O)C(=O)Nc1ccccc1OC(F)(F)C(F)F | 0.6 | 32.4 | -5.3 | 5.8 | 1.9 | -0.5 | ·
SMILES | Ba/F3 V617F tox | APP transl inh | Lmaj promast | BaF3 tox | MT stabilizer | b-catenin transl | L major 1uM
Cc1ccc(N(Cc2cc3cc(C)ccc3[nH]c2=O)S(=O)(=O)c2ccccc2)cc1 | -0.6 | -6.5 | 7.7 | 9.8 | 15.1 | -0.9 | ·
O=C(NCCOc1ccccc1)c1cc2ccccc2o1 | -1.7 | -95.8 | -3.0 | 5.2 | 2.0 | 1.6 | ·
N=c1c2c(-c3ccccc3)c(-c3ccccc3)n(Cc3ccco3)c2ncn1CCCO | 0.3 | · | · | -1.6 | · | -1.9 | ·
CCOC(=O)N1CCN(C(=O)c2cn(CCOC)c(=O)c3c2c2ccccc2n3C)CC1 | 5.9 | -2.1 | -6.3 | 5.2 | 1.9 | -2.3 | ·
CCc1cccc(CC)c1-n1c(SCC(=O)c2c(N)n(C)c(=O)n(C)c2=O)nnc1-c1cccnc1 | -0.1 | 0.0 | -10.1 | 3.2 | 3.8 | -0.1 | ·
COc1ccc(C(=O)NC(=S)NNC(=O)c2cnccn2)cc1 | 0.1 | 22.0 | 100.4* | 5.0 | 4.9 | 1.0 | 5.5
Cn1c(SCCN2CCCCC2)nnc1-c1ccccc1Br | -0.1 | -4.9 | 73.3* | 4.2 | 2.9 | · | -2.3
Cc1ccccc1-n1ncc2c([N+](=O)[O-])cc([N+](=O)[O-])cc21 | -0.7 | -8.2 | 100.4* | -0.1 | 2.6 | -0.6 | 98.5*
O=C(Nc1ccccn1)C(=O)Nc1ccccn1 | -0.4 | · | · | -0.2 | · | -0.3 | ·
COc1cccc(C(C(=O)Nc2ccc(F)cc2)N(C(=O)Cn2nnc3ccccc32)C2CC2)c1 (configuration not stated) | 0.1 | -2.0 | 2.0 | 11.9 | 1.5 | · | ·
Cc1cc(C(C)(C)C)cc(C)c1Cn1c2[n+](c3ccc(C(F)(F)F)cc31)CCCCC2 | 48.9* | 6.3 | 99.9* | 52.9* | 3.5 | -2.1 | 36.8
O=C(c1ccco1)N1CCN(S(=O)(=O)c2cccs2)CC1 | 2.2 | -10.9 | -1.0 | 3.1 | 3.5 | -1.9 | ·
CC12CCC(C(=O)N(CCCN3CCN(Cc4ccccc4)CC3)C1=O)C2(C)C (configuration not stated) | -3.4 | 12.7 | 94.6* | 3.4 | 2.2 | 0.3 | 67.7*
O=C(NNS(=O)(=O)c1ccc(C(F)(F)F)cc1)c1cnn(-c2ccccc2)c1C(F)(F)F | -0.8 | · | · | -5.2 | · | -0.9 | ·
CCc1ccc(/C=C/c2c[nH]c3ccccc23)[n+](CC)c1 | 94.3* | -0.9 | 100.0* | 79.0* | 1.4 | -2.5 | 9.6
Cc1nc(C)c(C(=O)NNS(=O)(=O)c2ccc3ccccc3c2)s1 | -1.5 | -11.6 | -4.1 | 3.9 | 4.7 | 1.6 | ·
FC(F)(F)c1nnc2c(Sc3ccccn3)nc3ccccc3n12 | -3.8 | -28.3 | 94.5* | 0.0 | 3.0 | -0.2 | 13.6
COc1ccccc1OC1OC2COC(c3ccco3)OC2C(O)C1NC(C)=O (configuration not stated) | -6.9 | 2.4 | 65.2* | -0.4 | 3.2 | 0.1 | -13.3
